Screens as filed in PubChem BioAssay.
GRK2 aptamer HTS: compounds blocking aptamer binding on GRK2 – biochemical, human GRK2, bead flow cytometry, HTS, primary screen; inhibition of aptamer binding, % at 10 µM; hit rate 0.59% among 330,000; Beta-adrenergic receptor kinase 1 (Homo sapiens), P25098; AID 488847, 2010; FAM-aptamer displacement from GRK2;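 active means inhibition of aptamer binding above 40%, roughly 3 SD of noise, on plates passing a quality check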;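 further: median bead fluorescence of bound FAM aptamer so fluorescent compounds give negative values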
Target sequence (P25098 whole entry, looked up): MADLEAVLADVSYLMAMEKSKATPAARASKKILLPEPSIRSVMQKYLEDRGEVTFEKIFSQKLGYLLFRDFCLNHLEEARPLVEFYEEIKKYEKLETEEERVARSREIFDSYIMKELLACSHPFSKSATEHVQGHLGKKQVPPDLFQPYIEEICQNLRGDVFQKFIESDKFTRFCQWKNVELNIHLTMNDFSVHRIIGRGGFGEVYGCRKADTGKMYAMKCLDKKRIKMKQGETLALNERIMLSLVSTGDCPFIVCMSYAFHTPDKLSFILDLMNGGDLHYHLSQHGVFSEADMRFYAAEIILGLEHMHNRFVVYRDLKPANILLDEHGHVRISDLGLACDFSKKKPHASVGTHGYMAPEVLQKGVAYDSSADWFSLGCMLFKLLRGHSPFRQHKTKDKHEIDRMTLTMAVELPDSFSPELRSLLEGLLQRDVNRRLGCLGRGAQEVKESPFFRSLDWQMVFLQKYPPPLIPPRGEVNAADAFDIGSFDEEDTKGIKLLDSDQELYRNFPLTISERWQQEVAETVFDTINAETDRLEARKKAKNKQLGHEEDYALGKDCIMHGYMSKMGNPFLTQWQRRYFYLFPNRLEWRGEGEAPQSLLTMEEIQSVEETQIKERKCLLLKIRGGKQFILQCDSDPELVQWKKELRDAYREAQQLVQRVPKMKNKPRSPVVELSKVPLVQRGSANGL
SR-BI DiI inh: inhibitors of SR-BI mediated HDL lipid uptake, primary screen, ldlA[mSR-BI] cells, fluorescence, single point; Scavenger receptor class B member 1 (Mus musculus), Q61009; ldlA[mSR-BI] CHO cells, DiI-HDL uptake fluorescence, 3 h; inhibition, % at 12.5 µM; hit rate 0.96% among 320,000;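 active means mean replicate inhibition of at least 70% and a set share of replicates each scoring 70 or more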;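 further: 0% = median of neutral control wells and 100% = median of positive control wells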
Rin1-Abl PPI inh: inhibitors of Rin1-Abl protein binding, primary screen, biochemical, TR-FRET; Tyrosine-protein kinase ABL1 (Homo sapiens) + Ras and Rab interactor 1 (Homo sapiens), …; inhibition, % at 7.35 µM; hit rate 0.4% among 360,000; AID 588664, 2011; in the data active means inhibition above about 5%, passing the limit was not always enough
SR-BI DiI-HDL act: activators of SR-BI mediated DiI-HDL uptake, primary screen, ldlA[mSR-BI] CHO cells, DiI fluorescence | AID 504775, 2011 | activation, % at 12.5 µM | hit rate 0.096% among 320,000 | 3 h; 100 = double the neutral-control signal;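 active means mean replicate activation of at least 60% and every replicate at or above 60%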;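 further: 0% = median plate neutral-control signal and 100% = twice that signal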
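Test system: SR-BI-overexpressing, LDLR-lacking CHO cells. Measured by: DiI fluorescence, bottom read. Medium: Ham's F12 with 0.5% BSA, HEPES 25 mM, pH 7.4. Timing: 3 h uptake period with compound, 37 °C.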
Rin1-Abl confirm: Rin1-Abl binding inhibitor retest, confirmation, biochemical, TR-FRET; hit rate 49% among 1,300; inhibition, % at 7.35 µM; shares compounds with Rin1-Abl PPI inh; purified proteins
GFP quencher: GFP fluorescence inhibitors and quenchers, artefact control for Rin1-Abl interaction inhibitor project, biochemical | shares compounds with Rin1-Abl PPI inh | inhibitors/quenchers counterscreen | inhibition, % at 6.75 µM | hit rate 8.5% among 1,300;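 further: ABL1-eGFP fusion protein alone without its partner RIN1-SBP; 0% = protein with vehicle and 100% = wells lacking protein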
GFP quench DR: GFP fluorescence inhibitors and quenchers, dose response, artefact control for Rin1-Abl interaction inhibitor project, biochemical. shares compounds with Rin1-Abl PPI inh. GFP fluorescence interference/quenching counterscreen. IC50, µM. 230 tested, under 10 active; call rule not given here;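 further: ABL1-eGFP fusion protein alone without its RIN1 binding partner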
* hit, by the source's call; / = not tested or not shown. The list is not random: actives were taken first. Their share in the collection is about 1.9%. Unless noted, no stated cut-off is given here; in the data, active means inhibition above about 6.5%; inactive means the rest.

SMILES	GRK2 aptamer HTS	SR-BI DiI inh	Rin1-Abl PPI inh	SR-BI DiI-HDL act	Rin1-Abl confirm	GFP quencher	others
COc1ccccc1C(=O)NCC1CCN(c2ccc(S(=O)(=O)N3CCOCC3)cc2)CC1	5	13	22*	-13	13*	-1
Cc1ccc(S(=O)(=O)Nc2ccc(Nc3nccn4c(-c5ccc6ccccc6c5)cnc34)cc2)cc1	/	/	1	/	/	/
CN(CCc1ccccc1)C(=O)c1ccc(NC(=O)Cc2cccc(NC(=O)C3CCN(C(=O)c4ccccc4)CC3)c2)cc1	/	36	9.1*	-36	9.1*	1
CCOC(=O)CCCCCC(=O)Nc1ccc2c(c1)C(=O)N([C@H](C)CO)C[C@H](C)[C@@H](CN(C)C(=O)Nc1ccc(OC)cc1)O2	10	3	16*	-3	13*	0
C/C(=N/Nc1ccc(C(=O)O)cc1)c1ccc(O)c(O)c1O	9	1	29*	-1	32*	8.4*
Nc1nc(-c2ccccc2)c(-c2ccccc2)s1	0	1	1	-1	/	/
Cc1noc(C)c1NC(=O)N(C)C[C@H]1OCc2cn(nn2)CCCC(=O)N([C@@H](C)CO)C[C@@H]1C	/	/	-3	/	/	/
COC(=O)C=CC(=NNc1ccccc1)c1ccccc1	/	7	9.1*	-7	-2	-1
O=C(O)CCCCCN1C(=O)CCC1=O	4	-22	1	22	/	/
CCOC(=O)C1(C)CCCN1C(=O)c1ccc(OC)cc1 (stereo not drawn)	/	/	-1	/	/	/
C[C@@H]1O[C@@H](O[C@H]2[C@H](O)[C@@H](O)[C@H](Oc3c(-c4ccc(O)c(O)c4)oc4cc(O)cc(O)c4c3=O)O[C@@H]2CO)[C@H](O)[C@H](O)[C@H]1O	0	-13	11*	13	11*	3
Cc1ccccc1-c1csc(C(O)c2cccnc2)n1 (stereo not drawn)	/	/	2	/	/	/
Cc1c(CN(C)C(=O)C2CCC(=O)N(Cc3ccccc3F)C2)[nH]c2ccccc12 (stereo not drawn)	/	/	-4	/	/	/
O=C(Cc1ccc(NC2=NC3CS(=O)(=O)CC3S2)cc1)NCCc1ccccc1 (stereo not drawn)	4	-7	6.5*	7	-1	0
O=C(O)c1cccc2cccc(-c3c4ccc(=O)c(O)c-4oc4c(O)c(O)ccc34)c12	/	14	41*	-14	45*	28*
COc1ccc(SCCCn2c(=O)c3c(ncn3C)n(C)c2=O)cc1	0	-3	7.7*	3	0	1
OC[C@@H]1CN(Cc2ccc(-c3ccccc3)cc2)C[C@H](n2cnc3c(NC4CC4)ncnc32)O1	/	/	26*	/	21*	-1	GFP quench DR=>68
Cc1ccccc1C(=O)N(C)[C@H]1C[C@H]2c3[nH]c4ccccc4c3CCN2C[C@H]1[C@H](C)O	/	/	-3	/	/	/
COc1ccc(COC(=O)C2=C(C)NC(=O)NC2c2cccc(OC)c2OC)cc1 (stereo not drawn)	0	-6	7.2*	6	3	0
O=C(COC(=O)CNC(=O)c1ccco1)NCCN1C(=O)CSC1=O	2	-22	5.0*	22	-2	-1
COc1ccc(CN2C(=O)c3cccnc3C2Nc2ccc(OC)c(Cl)c2)cc1 (stereo not drawn)	0	-9	-1	9	/	/
COc1ccc2[nH]c3c(c2c1)CCN1C(=O)C(CC(=O)NCC24CC5CC(CC(C5)C2)C4)C[C@H](C(=O)N(C(C)C)C(C)C)[C@@]31C (stereo partly drawn)	2	32	1	-32	/	/
CCCC(=O)NC(c1ccco1)c1cc([N+](=O)[O-])c2cccnc2c1O (stereo not drawn)	3	-22	9.3*	22	-3	5
COc1ccc(C(=O)Nc2ccccc2C(=O)Nc2ccccc2C(=O)O)cc1	4	19	5.6*	-19	5	0
O/N=C(\Cn1ccnc1)c1ccccc1	/	-19	-3	19	/	/
SMILES	GRK2 aptamer HTS	SR-BI DiI inh	Rin1-Abl PPI inh	SR-BI DiI-HDL act	Rin1-Abl confirm	GFP quencher	others
Cc1cc(=O)n(-c2ccc(C(=O)O)cc2)[nH]1	2	-24	8.3*	24	0	-1
O=C(N/N=C/c1cn(Cc2cccc(F)c2)c2ccccc12)c1cc(O)cc(O)c1	89*	-6	14*	6	8.7*	10*
Cc1ccc(NC(=O)CCNS(=O)(=O)c2ccc3[nH]c(=O)oc3c2)cc1N(C)C	2	-17	0	17	/	/
O=c1cc(-c2ccccc2)oc2cc(O)ccc12	/	-2	64*	2	0	0
NNC(=O)c1cc(O)c(O)c(O)c1	13	-17	34*	22	51*	7.1*
O=C(NCc1cccc(C(F)(F)F)c1)c1csc([C@H]2C[C@H](O)[C@@H](CO)O2)n1	/	/	1	/	/	/
O=C(Nc1ccn(CCCN2CCN(Cc3ccc(F)cc3)CC2)c(=O)n1)OCc1ccccc1	/	/	19*	/	19*	0	GFP quench DR=>68
COc1cc(S(=O)(=O)Nc2ccccc2)ccc1NC=O	2	-1	5.4*	1	-2	1
O=C(Nc1ccc(Cl)cc1)[C@@H]1[C@@H]2C(=O)N(c3cccc(F)c3)C(=O)[C@@H]2[C@H]2C=CC=NN21	0	16	-4	-16	/	/
O=C(CSc1n[nH]c(=O)[nH]c1=O)N1CCCCCC1	4	-21	-3	21	/	/
COc1ccc([C@@H]2C[C@H]3[C@@H](CN2S(=O)(=O)c2ccccc2)C(=O)C[C@@H](c2ccc(OC)cc2)N3S(=O)(=O)c2ccccc2)cc1	/	/	-2	/	/	/
Cc1cccc(C(=O)N2CCc3cc(-c4nc(NC(=O)CN5CCCC5)sc4C)ccc32)c1	0	/	4	/	/	/
OC[C@@H]1CN(Cc2ccc(Cl)cc2)C[C@H](n2cnc3c(NC4CCC4)ncnc32)O1	/	/	12*	/	9.4*	-1
Cc1cc(C)n(-c2cc(Cl)cc(Cl)c2)c(=O)c1C#N	1	/	8.3*	/	-3	0
O=C1NC[C@H](Cc2ccccc2)N(CC2CCN(CCc3ccc(-c4ccccc4)cc3)CC2)C1=O	/	24	-4	-24	/	/
